Measured values reported in ChEMBL document CHEMBL1121927, “Adriamycin analogues. Novel anomeric ribofuranoside analogues of daunorubicin” (1982).

Columns and labels:
[1] = system: CCRF-CEM; assay: Inhibitory activity of compound against CCRF-CEM cells,a lymphoblastic leukemic of human origin propagated in suspension culture.; assay type: functional; details: read-out: ID50 (the source's name)
[2] = system: Nucleic Acid; assay: Compound was tested for the extent of DNA binding in calf thymus at pH 7 TRIS buffer.; assay type: nucleic-acid assay; details: Bos taurus
Procedure, shortened: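 Spectral shift method with calf thymus DNA in Tris buffer, pH 7.0, at a drug/DNA molar ratio of 0.1. Binding extent is taken as the ratio of the absorbance of the drug–DNA mixture to that of drug alone at 480 nm.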

[3] = system: L1210; assay: Increase in life span of treated animals relative to untreated controls expressed in murine L1210 leukemia at a dose of 50 mg/kg x4 after ip injection; curative; assay type: functional, organism-based; parameters: dose 50 mg/kg; details: Mus musculus
[4] = system: L1210; assay: Increase in life span of treated animals relative to untreated controls expressed in murine L1210 leukemia at a dose of 50.6 mg/kg x4 after ip injection.; assay type: functional; details: Mus musculus, route intraperitoneal
Procedure, shortened: (§1)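 Mice implanted ip with 10⁵ L1210 leukemia cells on day 0. Treatment given ip once daily on days 1-4. Read-out is % ILS, the increase in life span of treated animals relative to untreated controls.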

[5] = system: L1210; assay: Increase in life span of treated animals relative to untreated controls expressed in murine L1210 leukemia at a dose of 45 mg/kg x4 after ip injection.; assay type: functional; details: Mus musculus, route intraperitoneal; procedure, shortened: as §1
[6] = system: L1210; assay: Increase in life span of treated animals relative to untreated controls expressed in murine L1210 leukemia at a dose of 90 mg/kg x4 after ip injection.; assay type: functional; details: Mus musculus, route intraperitoneal; procedure, shortened: as §1
[7] = system: L1210; assay: Increase in life span of treated animals relative to untreated controls expressed in murine L1210 leukemia at a dose of 70 mg/kg x4 after ip injection.; assay type: functional; details: Mus musculus, route intraperitoneal; procedure, shortened: as §1
[8] = system: L1210; assay: Increase in life span of treated animals relative to untreated controls expressed in murine L1210 leukemia at a dose of 4 mg/kg x4 after ip injection.; assay type: functional; details: Mus musculus, route intraperitoneal; procedure, shortened: as §1
[9] = system: L1210; assay: Increase in life span of treated animals relative to untreated controls expressed in murine L1210 leukemia at a dose of 15 mg/kg x4 after ip injection.; assay type: functional; details: Mus musculus, route intraperitoneal; procedure, shortened: as §1

Row | SMILES | IC50 [1] [nM] | Extent of DNA binding [2] | further results
1 | CCCCC(=O)OCC(=O)[C@]1(O)Cc2c(O)c3c(c(O)c2[C@@H](OC2CC(NC(=O)C(F)(F)F)C(O)C(C)O2)C1)C(=O)c1c(OC)cccc1C3=O (some centres undefined) | 240 | 0.96 | ILS [3]: Curative
2 | COc1cccc2c1C(=O)c1c(O)c3c(c(O)c1C2=O)C[C@@](O)(C(C)=O)C[C@@H]3O[C@@H]1O[C@H](C)[C@@H](N)[C@H]1O | 210 | 0.86 | ILS at 50.6 mg/kg [4]: 55%
3 | COc1cccc2c1C(=O)c1c(O)c3c(c(O)c1C2=O)C[C@@](O)(C(C)=O)C[C@@H]3O[C@H]1O[C@H](C)[C@@H](NC(=O)C(F)(F)F)[C@H]1O | 890 | – | ILS at 45 mg/kg [5]: 55%
4 | COc1cccc2c1C(=O)c1c(O)c3c(c(O)c1C2=O)C[C@@](O)(C(C)=O)C[C@@H]3O[C@@H]1O[C@H](CO)[C@@H](O)[C@H](O)[C@H]1N | 3040 | 0.82 | ILS at 90 mg/kg [6]: 60%
5 | COc1cccc2c1C(=O)c1c(O)c3c(c(O)c1C2=O)C[C@@](O)(C(C)=O)C[C@@H]3O[C@@H]1O[C@H](C)[C@@H](NC(=O)C(F)(F)F)[C@H]1O | 1080 | – | ILS at 70 mg/kg [7]: 66%
6 | COc1cccc2c1C(=O)c1c(O)c3c(c(O)c1C2=O)C[C@@](O)(C(=O)CO)C[C@@H]3O[C@H]1C[C@H](N)[C@H](O)[C@H](C)O1 [DOXORUBICIN] | 66 | 0.62 | ILS at 4 mg/kg [8]: 66%
7 | COc1cccc2c1C(=O)c1c(O)c3c(c(O)c1C2=O)C[C@@](O)(C(C)=O)C[C@@H]3O[C@H]1O[C@H](C)[C@@H](N)[C@H]1O | 280 | 0.8 | ILS at 15 mg/kg [9]: 22%
